Active and inactive are the calls of the source. The rule behind the calls is not given here.
What was measured:
[1] = molecular target: T1, Bile acid receptor (Homo sapiens) (UniProt Q96RI1); assay: (§1) Agonist activity at human recombinant FXR by transactivation of TK-MH100x4-LUC reporter gene in HEK293 cells; format: functional, cell-based
T1 sequence (whole entry): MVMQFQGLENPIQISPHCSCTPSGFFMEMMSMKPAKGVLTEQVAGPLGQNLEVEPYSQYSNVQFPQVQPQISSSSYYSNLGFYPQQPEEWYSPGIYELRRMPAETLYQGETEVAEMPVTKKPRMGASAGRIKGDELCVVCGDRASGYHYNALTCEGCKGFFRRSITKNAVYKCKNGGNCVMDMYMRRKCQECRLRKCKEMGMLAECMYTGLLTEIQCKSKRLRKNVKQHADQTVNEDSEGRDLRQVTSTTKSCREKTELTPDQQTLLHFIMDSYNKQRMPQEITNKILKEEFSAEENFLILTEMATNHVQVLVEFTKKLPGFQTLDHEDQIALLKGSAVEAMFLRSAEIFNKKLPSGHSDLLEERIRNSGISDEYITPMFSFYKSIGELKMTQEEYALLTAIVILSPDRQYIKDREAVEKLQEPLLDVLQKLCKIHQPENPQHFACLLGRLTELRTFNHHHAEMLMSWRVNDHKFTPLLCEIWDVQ

Bile acid receptor = molecular target: T2, Bile acid receptor (Homo sapiens, UniProt Q96RI1); assay: as §1; format: functional, cell-based
T2 sequence (Q96RI1 whole entry): T1 sequence (whole entry)

[2] = molecular target: T1, Bile acid receptor (Homo sapiens); assay: Activity at human recombinant FXR by transactivation of TK-MH100x4-LUC reporter gene in HEK293 cells at 10 uM; format: cell-based
[3] = molecular target: T3, Vitamin D3 receptor (Homo sapiens) (UniProt P11473); assay: Activity at human recombinant VDR by transactivation of TK-MH100x4-LUC reporter gene in HEK293 cells at 10 uM; format: cell-based
T3 sequence (whole entry): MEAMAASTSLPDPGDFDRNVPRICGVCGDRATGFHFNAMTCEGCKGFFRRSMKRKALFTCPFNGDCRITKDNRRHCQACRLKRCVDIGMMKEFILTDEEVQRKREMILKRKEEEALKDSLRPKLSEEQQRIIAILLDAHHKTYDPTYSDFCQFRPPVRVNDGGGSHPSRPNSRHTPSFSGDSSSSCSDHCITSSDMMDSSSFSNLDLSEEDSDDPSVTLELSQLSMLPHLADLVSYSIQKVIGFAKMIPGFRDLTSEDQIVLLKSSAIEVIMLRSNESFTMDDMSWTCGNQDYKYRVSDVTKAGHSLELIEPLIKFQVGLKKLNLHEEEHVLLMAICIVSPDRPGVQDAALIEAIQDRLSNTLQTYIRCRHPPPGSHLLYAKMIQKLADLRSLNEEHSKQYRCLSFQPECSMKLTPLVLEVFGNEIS

[4] = molecular target: T4, Retinoic acid receptor RXR-alpha (Homo sapiens) (UniProt P19793); assay: Activity at human recombinant RXRalpha by transactivation of TK-MH100x4-LUC reporter gene in HEK293 cells at 10 uM; format: cell-based
T4 sequence (whole entry): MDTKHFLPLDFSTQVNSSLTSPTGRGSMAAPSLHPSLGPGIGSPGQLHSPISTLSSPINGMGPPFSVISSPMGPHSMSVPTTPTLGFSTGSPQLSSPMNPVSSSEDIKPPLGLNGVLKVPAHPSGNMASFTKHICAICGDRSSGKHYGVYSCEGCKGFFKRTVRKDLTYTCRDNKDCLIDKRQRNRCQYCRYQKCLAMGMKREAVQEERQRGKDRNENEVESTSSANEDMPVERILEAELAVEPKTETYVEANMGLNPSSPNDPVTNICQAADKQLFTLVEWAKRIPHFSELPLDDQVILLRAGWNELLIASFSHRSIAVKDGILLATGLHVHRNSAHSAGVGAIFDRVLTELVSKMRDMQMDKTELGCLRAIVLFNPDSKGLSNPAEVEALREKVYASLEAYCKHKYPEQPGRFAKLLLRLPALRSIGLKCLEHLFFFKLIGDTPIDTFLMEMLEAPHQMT

[5] = molecular target: T5, Oxysterols receptor LXR-alpha (Homo sapiens) (UniProt Q13133); assay: Activity at human recombinant LXRalpha by transactivation of TK-MH100x4-LUC reporter gene in HEK293 cells at 10 uM; format: cell-based
T5 sequence (whole entry): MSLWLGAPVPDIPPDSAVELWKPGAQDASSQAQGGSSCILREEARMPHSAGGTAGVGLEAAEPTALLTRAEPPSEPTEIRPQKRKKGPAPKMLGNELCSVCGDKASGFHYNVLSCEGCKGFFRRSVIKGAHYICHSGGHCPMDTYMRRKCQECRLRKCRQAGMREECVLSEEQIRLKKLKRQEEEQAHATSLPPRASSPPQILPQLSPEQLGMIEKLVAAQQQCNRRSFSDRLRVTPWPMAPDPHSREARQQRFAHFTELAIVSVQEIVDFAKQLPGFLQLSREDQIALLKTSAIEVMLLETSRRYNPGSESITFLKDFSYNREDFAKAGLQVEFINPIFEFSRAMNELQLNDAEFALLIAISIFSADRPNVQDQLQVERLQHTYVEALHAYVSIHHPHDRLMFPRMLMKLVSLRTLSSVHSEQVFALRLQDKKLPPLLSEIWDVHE

[6] = molecular target: T6, Retinoic acid receptor alpha (Homo sapiens) (UniProt P10276); assay: Activity at human recombinant RARalpha by transactivation of TK-MH100x4-LUC reporter gene in HEK293 cells at 10 uM; format: cell-based
T6 sequence (whole entry): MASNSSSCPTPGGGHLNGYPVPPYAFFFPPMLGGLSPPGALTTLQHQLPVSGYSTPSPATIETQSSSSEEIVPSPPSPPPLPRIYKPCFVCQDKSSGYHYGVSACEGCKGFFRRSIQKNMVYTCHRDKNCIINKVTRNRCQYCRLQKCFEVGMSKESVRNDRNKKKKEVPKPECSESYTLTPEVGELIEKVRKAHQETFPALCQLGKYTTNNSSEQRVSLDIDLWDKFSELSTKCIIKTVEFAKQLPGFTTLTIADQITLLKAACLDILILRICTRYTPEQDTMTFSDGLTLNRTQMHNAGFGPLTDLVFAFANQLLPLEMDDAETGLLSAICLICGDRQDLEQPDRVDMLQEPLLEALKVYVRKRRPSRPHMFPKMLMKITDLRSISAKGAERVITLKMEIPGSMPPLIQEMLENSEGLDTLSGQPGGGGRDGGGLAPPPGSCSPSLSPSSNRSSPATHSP

[7] = molecular target: T7, Peroxisome proliferator-activated receptor alpha (Homo sapiens) (UniProt Q07869); assay: Activity at human recombinant PPARalpha by transactivation of TK-MH100x4-LUC reporter gene in HEK293 cells at 10 uM; format: cell-based
T7 sequence (whole entry): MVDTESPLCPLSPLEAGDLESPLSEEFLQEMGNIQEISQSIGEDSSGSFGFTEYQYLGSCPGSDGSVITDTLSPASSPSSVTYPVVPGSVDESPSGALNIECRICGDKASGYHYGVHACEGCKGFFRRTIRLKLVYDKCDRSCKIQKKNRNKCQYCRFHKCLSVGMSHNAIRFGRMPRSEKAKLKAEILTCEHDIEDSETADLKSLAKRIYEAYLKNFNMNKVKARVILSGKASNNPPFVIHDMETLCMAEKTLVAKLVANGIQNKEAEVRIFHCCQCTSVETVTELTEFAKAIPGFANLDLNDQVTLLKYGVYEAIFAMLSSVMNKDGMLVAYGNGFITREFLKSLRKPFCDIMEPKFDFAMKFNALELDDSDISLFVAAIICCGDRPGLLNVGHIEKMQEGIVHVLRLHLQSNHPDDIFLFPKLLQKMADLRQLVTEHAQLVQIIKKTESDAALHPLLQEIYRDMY

[8] = molecular target: T8, Peroxisome proliferator-activated receptor gamma (Homo sapiens) (UniProt P37231); assay: Activity at human recombinant PPARgamma by transactivation of TK-MH100x4-LUC reporter gene in HEK293 cells at 10 uM; format: cell-based
T8 sequence (whole entry): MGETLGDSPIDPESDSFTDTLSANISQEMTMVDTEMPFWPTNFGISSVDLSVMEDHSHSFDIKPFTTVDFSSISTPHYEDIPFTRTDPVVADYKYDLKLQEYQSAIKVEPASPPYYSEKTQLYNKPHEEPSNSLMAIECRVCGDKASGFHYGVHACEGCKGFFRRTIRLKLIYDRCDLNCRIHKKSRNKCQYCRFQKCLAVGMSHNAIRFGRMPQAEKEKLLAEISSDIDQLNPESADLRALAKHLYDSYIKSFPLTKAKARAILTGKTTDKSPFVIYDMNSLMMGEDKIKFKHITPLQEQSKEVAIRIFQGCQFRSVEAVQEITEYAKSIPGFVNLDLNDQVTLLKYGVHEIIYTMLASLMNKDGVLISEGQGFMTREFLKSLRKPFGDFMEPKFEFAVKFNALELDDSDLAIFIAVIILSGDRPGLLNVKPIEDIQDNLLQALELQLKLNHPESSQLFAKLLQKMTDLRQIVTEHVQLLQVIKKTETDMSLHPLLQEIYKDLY

[9] = molecular target: T9, Peroxisome proliferator-activated receptor delta (Homo sapiens) (UniProt Q03181); assay: Activity at human recombinant PPARdelta by transactivation of TK-MH100x4-LUC reporter gene in HEK293 cells at 10 uM; format: cell-based
T9 sequence (whole entry): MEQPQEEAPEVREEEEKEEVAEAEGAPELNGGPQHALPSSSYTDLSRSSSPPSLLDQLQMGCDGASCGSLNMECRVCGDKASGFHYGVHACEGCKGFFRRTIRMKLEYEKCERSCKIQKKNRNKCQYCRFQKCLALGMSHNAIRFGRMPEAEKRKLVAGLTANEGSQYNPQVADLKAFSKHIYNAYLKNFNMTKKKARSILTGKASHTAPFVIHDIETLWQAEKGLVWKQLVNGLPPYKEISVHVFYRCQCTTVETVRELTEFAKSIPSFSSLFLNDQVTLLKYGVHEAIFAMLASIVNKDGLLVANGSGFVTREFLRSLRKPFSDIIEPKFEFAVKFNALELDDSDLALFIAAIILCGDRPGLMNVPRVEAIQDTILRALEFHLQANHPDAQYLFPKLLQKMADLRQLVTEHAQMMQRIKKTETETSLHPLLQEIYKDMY

[10] = molecular target: T10, Peroxisome proliferator-activated receptor alpha (Homo sapiens, UniProt Q07869); assay: Agonist activity at human recombinant PPARalpha by transactivation of TK-MH100x4-LUC reporter gene in HEK293 cells; format: functional, cell-based
T10 sequence (Q07869 whole entry): T7 sequence (whole entry)
How it was run: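 GAL4 fusion of the human PPARα receptor (CMX-GAL4N-hPPARα) with the TK-MH100x4-LUC reporter, plus CMX β-galactosidase for normalization. HEK293 cells were grown in DMEM with 5% FBS at 37 °C and 5% CO2 and transfected by calcium phosphate coprecipitation. Compounds were added 8 h after transfection. Luciferase was read by luminometer, normalized to β-galactosidase, and averaged over three repeat experiments.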

Activity [1] | EC50 (Bile acid receptor) | Activity [2] | Activity [3] | Activity [4] | Activity [5] | Activity [6] | Activity [7] | Activity [8] | Activity [9] | EC50 [10] | Compound
Active |  |  |  |  |  |  |  |  |  |  | CCC(CC)(c1ccc(NCC(O)CO)c(C)c1)c1ccc(OCc2c(-c3c(Cl)cccc3Cl)noc2C(C)C)c(C)c1 (stereo not given)
 | 3.4 µM | Active | inactive | inactive | inactive | inactive | inactive | inactive | inactive |  | CCC(CC)(c1ccc(OCC(=O)O)c(C)c1)c1ccc(OCc2c(-c3c(Cl)cccc3Cl)noc2C(C)C)c(C)c1
 |  |  |  |  |  |  |  |  |  | 9.2 µM | CC(C)(Oc1ccc(C(=O)c2ccc(Cl)cc2)cc1)C(=O)O [FENOFIBRIC ACID]
 |  | inactive | inactive | inactive | inactive | inactive | Active | inactive | inactive | 3.5 µM | CCC(Oc1ccc(C2(c3ccc(OC(CC)C(=O)O)c(C)c3)CCCCC2)cc1C)C(=O)O (stereo not given)

Source: ChEMBL document CHEMBL1148498, “Diphenylmethane skeleton as a multi-template for nuclear receptor ligands: preparation of FXR and PPAR ligands” (Bioorg Med Chem Lett, 2006)
